From ChEMBL document CHEMBL1147679, “Differential inhibition of group IVA and group VIA phospholipases A2 by 2-oxoamides” (2006)
The source made the active and inactive calls. The calls are words filed in the database; no cut-off is given here.

Columns and labels:
[1] = molecular target: T1, 85/88 kDa calcium-independent phospholipase A2 (Homo sapiens) (UniProt O60733); experiment: Inhibition of group 6A iPLA2 at 0.091 mole fraction
T1 sequence (whole entry): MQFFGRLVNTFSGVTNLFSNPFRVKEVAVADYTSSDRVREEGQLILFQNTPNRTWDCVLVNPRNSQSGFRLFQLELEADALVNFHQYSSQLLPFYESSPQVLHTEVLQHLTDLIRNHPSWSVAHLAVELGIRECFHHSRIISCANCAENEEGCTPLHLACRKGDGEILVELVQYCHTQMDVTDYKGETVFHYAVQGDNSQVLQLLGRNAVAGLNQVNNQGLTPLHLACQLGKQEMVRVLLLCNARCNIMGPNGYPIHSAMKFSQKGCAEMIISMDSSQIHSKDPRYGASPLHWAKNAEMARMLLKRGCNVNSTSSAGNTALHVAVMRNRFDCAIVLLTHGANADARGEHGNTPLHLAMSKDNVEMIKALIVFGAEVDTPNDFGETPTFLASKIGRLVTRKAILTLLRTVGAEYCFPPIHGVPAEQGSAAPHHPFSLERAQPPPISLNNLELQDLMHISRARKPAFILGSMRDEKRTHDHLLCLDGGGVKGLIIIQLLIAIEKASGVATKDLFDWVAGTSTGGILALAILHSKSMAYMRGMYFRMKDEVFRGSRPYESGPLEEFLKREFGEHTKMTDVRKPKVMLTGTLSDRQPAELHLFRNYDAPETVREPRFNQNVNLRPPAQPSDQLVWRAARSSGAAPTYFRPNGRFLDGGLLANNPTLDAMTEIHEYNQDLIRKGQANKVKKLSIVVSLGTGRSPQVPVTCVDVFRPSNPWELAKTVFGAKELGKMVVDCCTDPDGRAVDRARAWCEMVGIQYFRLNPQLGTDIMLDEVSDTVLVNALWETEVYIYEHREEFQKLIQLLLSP
How it was run: (§1)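 Recombinant human GVIA-2 iPLA2 (His-tagged) was expressed in Sf9 cells by baculovirus and purified on Ni-NTA. Enzyme (190 ng) acted on mixed micelles of 100 µM DPPC with [14C]-palmitoyl PC tracer and 400 µM Triton X-100, in HEPES pH 7.5 with EDTA, DTT and ATP and 1% DMSO. Runs were 30 min at 40 °C, read by modified Dole assay. XI(50) (mole fraction) came from a logarithmic or linear fit; highest dose 0.091 mole fraction.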

[2] = molecular target: T2, Cytosolic phospholipase A2 (Homo sapiens) (UniProt P47712); experiment: Inhibition of group 4A cPLA2
T2 sequence (whole entry): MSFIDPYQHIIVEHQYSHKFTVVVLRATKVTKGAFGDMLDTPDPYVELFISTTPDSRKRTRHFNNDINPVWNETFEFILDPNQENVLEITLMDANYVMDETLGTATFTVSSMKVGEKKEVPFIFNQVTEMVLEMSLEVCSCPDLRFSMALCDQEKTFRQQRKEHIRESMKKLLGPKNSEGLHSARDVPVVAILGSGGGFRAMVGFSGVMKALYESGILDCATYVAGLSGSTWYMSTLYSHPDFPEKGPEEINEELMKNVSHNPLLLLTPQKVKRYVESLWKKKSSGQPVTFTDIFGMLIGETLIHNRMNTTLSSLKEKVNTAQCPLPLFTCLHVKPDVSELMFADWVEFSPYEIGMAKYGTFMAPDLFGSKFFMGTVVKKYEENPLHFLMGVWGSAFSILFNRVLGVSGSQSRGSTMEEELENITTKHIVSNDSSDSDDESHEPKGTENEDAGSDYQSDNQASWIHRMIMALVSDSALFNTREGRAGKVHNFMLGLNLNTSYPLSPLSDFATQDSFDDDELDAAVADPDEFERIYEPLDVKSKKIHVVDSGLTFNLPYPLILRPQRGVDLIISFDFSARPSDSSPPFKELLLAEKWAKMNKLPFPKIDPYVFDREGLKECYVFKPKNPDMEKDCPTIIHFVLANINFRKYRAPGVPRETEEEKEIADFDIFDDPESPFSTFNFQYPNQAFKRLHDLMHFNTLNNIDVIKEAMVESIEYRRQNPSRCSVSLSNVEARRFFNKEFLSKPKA
How it was run: (§2)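 Native human GIVA cPLA2 (10 ng) was assayed in 100 mM HEPES pH 7.5 with 80 µM CaCl2, 0.1 mg/mL fatty-acid-free BSA and 2 mM DTT. Substrate was 97 µM 1-palmitoyl-2-[14C]-arachidonoyl PC with 3 µM PIP2 and 400 µM Triton X-100 micelles, plus 1% DMSO. Runs were 30 min at 40 °C, read by modified Dole assay. Potency is XI(50) in surface mole fraction; highest dose 0.091 mole fraction.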

RAW264.7 = experiment: Inhibition of LPS-stimulated prostaglandin PGE2 production in mouse RAW 264.7 macrophage-like cell line; type: functional
How it was run: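 RAW 264.7 cells in DMEM/10% FCS were plated at 5×10^5 per well, allowed to adhere 24 h, then held serum-free 18 h. Inhibitors, in DMSO (<0.5% v/v) diluted into serum-free medium, were added 30 min before 100 ng/mL E. coli 0111:B4 LPS for 24 h. Medium PGE2 was quantified by LC-MS (negative ESI, MRM) against a deuterated PGE2 internal standard.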

[3] = molecular target: T1, 85/88 kDa calcium-independent phospholipase A2 (Homo sapiens); experiment: Inhibition of group 6A iPLA2; how it was run: as §1
[4] = molecular target: T1, 85/88 kDa calcium-independent phospholipase A2 (Homo sapiens); experiment: Inhibition of group 6A iPLA2 at 0.02 mole fraction
[5] = molecular target: T2, Cytosolic phospholipase A2 (Homo sapiens); experiment: Inhibition of group 4A cPLA2 at 0.01 mole fraction
[6] = molecular target: T2, Cytosolic phospholipase A2 (Homo sapiens); experiment: Inhibition of group 4A cPLA2 at 0.091 mole fraction; how it was run: as §2

| SMILES | inhibition [1] [%] | XI50 (mole fraction) [2] | inhibition [6] [%] | other results |
| --- | --- | --- | --- | --- |
| CCCCCCCC/C=C\CCCCCCCC(=O)C(=O)NCCCC(=O)O | 0 | 0.011 |  |  |
| CCCCCCCCCCCCCCC(=O)C(=O)N[C@@H](/C=C/C(=O)OC)CCCC |  | 0.018 |  | Inhibition (RAW264.7): 40%; XI50 (mole fraction) [3]: 0.032 |
| CCCCCCCCCCCCCCC(=O)C(=O)N[C@H](/C=C/C(=O)O)CCCC | 0 | 0.003 |  |  |
| CCCCCCCCCCCCCCCCNC(=O)C(=O)CC |  |  |  | inhibition [4]: 25%; inhibition [5]: 0% |
| O=C(O)CCCNC(=O)C(=O)CCCCc1ccccc1 | 0 |  | 0 |  |
| COC(=O)CCCNC(=O)C(=O)CCCc1ccccc1 | 0 |  | 0 |  |
| O=C(O)CCCNC(=O)C(=O)CCCc1ccccc1 | 0 |  | 0 |  |
| NC(=O)C(=O)CCCCc1ccccc1 | 0 |  | 0 |  |
| CCCCCCCC/C=C\CCCCCCCC(=O)C(=O)NCCCC(=O)OC |  | 0.012 |  | Inhibition (RAW264.7): 40%; XI50 (mole fraction) [3]: 0.067 |
| CCCCCCCCCCCCCCC(=O)C(=O)NCCCC(=O)OC | 25 |  | 0 | inhibition (RAW264.7): inactive |
| CCCCCCCCCCCCCCC(=O)C(=O)NCCCCCC |  |  |  | inhibition [4]: 25%; inhibition [5]: 0% |
| CCCCCCCCCCCCCCC(=O)C(=O)NCCCC(=O)O | 0 | 0.017 |  |  |
| COC(=O)CCCNC(=O)C(=O)CCCCc1ccccc1 | 0 |  | 0 |  |
| CCCCCCCCCCCCCC(=O)C(N)=O |  |  |  | inhibition [4]: 0%; inhibition [5]: 0% |
